Experimental data as given in ChEMBL document CHEMBL1125741, “Synthesis and anticonvulsant activity of imidooxy derivatives” (J Med Chem, 1991).
Active and inactive are the calls of the source. No cut-off for these calls is given here.

Experiments:
Gallus gallus [1] = assay: Anticonvulsant activity by subcutaneous pentylenetetrazole test at a dose of 30 mg/kg against young chicks after 4 hr; 1/1; assay type: functional
[2] = Time of peak effect (TPE) for toxicity; parameters: unit not given here
Procedure, shortened: (§1)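 Phase II quantitation, drug given ip. ED50 in the MES or scMet test was taken at the time of peak effect, with the peak time set in MES for some compounds and in scMet for others. Rotorod TD50 was taken at the time of peak neurologic deficit. Values are in mg/kg with 95% confidence limits. Protective index is TD50/ED50.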

Gallus gallus [3] = assay: Anticonvulsant activity by maximal electroshock test at a dose of 300 mg/kg against young chicks after 30 min; 1/1; assay type: functional
[4] = Protective index which is the ratio of TD50 to ED50 of against subcutaneous pentylenetetrazole test; assay type: functional; procedure, shortened: as §1
[5] = Time of peak effect (TPE) for activity; assay type: ADME; parameters: unit not given here; procedure, shortened: as §1
Gallus gallus [6] = assay: Anticonvulsant activity by subcutaneous pentylenetetrazole test at a dose of 100 mg/kg against young chicks after 30 min; 1/1; assay type: functional
Gallus gallus [7] = assay: Anticonvulsant activity by subcutaneous pentylenetetrazole test at a dose of 300 mg/kg against young chicks after 30 min; 0/0; assay type: functional
Gallus gallus [8] = assay: Toxicity test (number of animals exhibiting toxicity / number of animals tested) done at a dose 100 mg/kg against young chicks after 4 hr; 4/4; assay type: organism-based; parameters: dose 100 mg/kg; details: chicken, in vivo
Gallus gallus [9] = assay: Anticonvulsant activity by maximal electroshock test at a dose of 30 mg/kg against young chicks after 30 min; 1/1; assay type: functional
Gallus gallus [10] = assay: Anticonvulsant activity by subcutaneous pentylenetetrazole test at a dose of 30 mg/kg against young chicks after 30 min; 1/1; assay type: functional
Gallus gallus [11] = assay: Compound was evaluated for effective dose by subcutaneous pentylenetetrazole test after intraperitoneal administration of the compound; Not Effective; assay type: functional, organism-based; procedure, shortened: as §1
Gallus gallus [12] = assay: Toxicity test (number of animals exhibiting toxicity / number of animals tested) at a dose of 50 mg/kg after 2 hr; 6/8; assay type: organism-based; parameters: dose 50 mg/kg; details: chicken, in vivo
Gallus gallus [13] = assay: Toxicity test (number of animals exhibiting toxicity / number of animals tested) at a dose of 30 mg/kg after 0.25 hr; 0/8; assay type: organism-based; parameters: dose 30 mg/kg; details: chicken, in vivo
Gallus gallus [14] = assay: Toxicity test (number of animals exhibiting toxicity / number of animals tested) at a dose of 30 mg/kg after 4 hr; 8/8; assay type: organism-based; parameters: dose 30 mg/kg; details: chicken, in vivo
Gallus gallus [15] = assay: Subcutaneous pentylenetetrazole test (ScMet) (number of animals protected / number of animals tested) at a dose of 30 mg/kg after 2 hr; 8/8; assay type: functional
Gallus gallus [16] = assay: Toxicity test (number of animals exhibiting toxicity / number of animals tested) at a dose of 30 mg/kg after 1 hr; 1/8; assay type: organism-based; parameters: dose 30 mg/kg; details: chicken, in vivo
Gallus gallus [17] = assay: Toxicity test (number of animals exhibiting toxicity / number of animals tested) at a dose of 30 mg/kg after 2 hr; 8/8; assay type: organism-based; parameters: dose 30 mg/kg; details: chicken, in vivo
Gallus gallus [18] = assay: Subcutaneous pentylenetetrazole test (ScMet) (number of animals protected / number of animals tested) at a dose of 30 mg/kg after 0.25 hr; 4/8; assay type: functional
Gallus gallus [19] = assay: Toxicity test (number of animals exhibiting toxicity / number of animals tested) at a dose of 50 mg/kg after 1 hr; 7/8; assay type: organism-based; parameters: dose 50 mg/kg; details: chicken, in vivo
Gallus gallus [20] = assay: Subcutaneous pentylenetetrazole test (ScMet) (number of animals protected / number of animals tested) at a dose of 30 mg/kg after 0.50 hr; 4/8; assay type: functional
Gallus gallus [21] = assay: Subcutaneous pentylenetetrazole test (ScMet) (number of animals protected / number of animals tested) at a dose of 30 mg/kg after 1 hr; 8/8; assay type: functional
Gallus gallus [22] = assay: Toxicity test (number of animals exhibiting toxicity / number of animals tested) at a dose of 30 mg/kg after 6 h; 8/8; assay type: organism-based; parameters: dose 30 mg/kg; details: chicken, in vivo
Gallus gallus [23] = assay: Toxicity test (number of animals exhibiting toxicity / number of animals tested) at a dose of 50 mg/kg after 0.50 hr; 4/8; assay type: organism-based; parameters: dose 50 mg/kg; details: chicken, in vivo, 0.5 h
Gallus gallus [24] = assay: Toxicity test (number of animals exhibiting toxicity / number of animals tested) at a dose of 30 mg/kg after 0.50 hr; 0/8; assay type: organism-based; parameters: dose 30 mg/kg; details: chicken, in vivo, 0.5 h
[25] = Protective index which is the ratio of TD50 to ED50 of in maximal electroshock test.; assay type: functional; procedure, shortened: as §1
Gallus gallus [26] = assay: Anticonvulsant activity by maximal electroshock test at a dose of 100 mg/kg against young chicks after 30 min; 1/3; assay type: functional
Gallus gallus [27] = assay: Toxicity test (number of animals exhibiting toxicity / number of animals tested) done at a dose 100 mg/kg against young chicks after 4 hr; […]; assay type: organism-based; parameters: dose 100 mg/kg; details: chicken, in vivo
Gallus gallus [28] = assay: Anticonvulsant activity by subcutaneous pentylenetetrazole test at a dose of 300 mg/kg against young chicks after 30 min; 1/1; assay type: functional
[29] = Compound was evaluated for toxic dose at peak neurologic deficit after intraperitoneal administration of the compound.; assay type: ADME, organism-based, Gallus gallus; details: chicken, in vivo, ip
Procedure, shortened: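 Mice received compound dissolved or suspended in 30% polyethylene glycol 400 by intraperitoneal injection. Neurological toxicity was scored as failure on the rotorod test. Testing was run through the NINCDS Antiepileptic Drug Development Program.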

Gallus gallus [30] = assay: Compound was evaluated for effective dose by maximal electroshock test after intraperitoneal administration of the compound.; assay type: functional; details: ip; procedure, shortened: as §1
Gallus gallus [31] = assay: Toxicity test (number of animals exhibiting toxicity / number of animals tested) done at a dose 100 mg/kg against young chicks after 30 min; 8/8; assay type: organism-based; parameters: dose 100 mg/kg; details: chicken, in vivo, 0.5 h
Gallus gallus [32] = assay: Anticonvulsant activity by subcutaneous pentylenetetrazole test at a dose of 100 mg/kg against young chicks after 30 min; 0/0; assay type: functional
Gallus gallus [33] = assay: Anticonvulsant activity by maximal electroshock test at a dose of 100 mg/kg against young chicks after 30 min; 2/3; assay type: functional

Structure (SMILES): C=C(CON1C(=O)c2ccccc2C1=O)C(=O)OC
- No. of animals protected/animals tested (Gallus gallus [1]): 1
- TPE [2]: 4
- No. of animals protected/animals tested (Gallus gallus [3]): 1
- PI [4]: 0.72
- TPE [5]: 1
- No. of animals protected/animals tested (Gallus gallus [6]): 1
- No. of animals protected/animals tested (Gallus gallus [7]): 0
- No. of animals protected/animals tested (Gallus gallus [8]): 4
- No. of animals protected/animals tested (Gallus gallus [9]): 1
- No. of animals protected/animals tested (Gallus gallus [10]): 1

Structure (SMILES): O=C1NC(=O)C(c2ccccc2)(c2ccccc2)N1 [PHENYTOIN]
- TPE [2]: 2
- TPE [5]: 2
- ED50 (Gallus gallus [11]): inactive

Structure (SMILES): C=C(CON1C(=O)CCC1=O)C(=O)OC
- No. of animals protected/animals tested (Gallus gallus [12]): 6
- No. of animals protected/animals tested (Gallus gallus [13]): 0
- No. of animals protected/animals tested (Gallus gallus [14]): 8
- No. of animals protected/animals tested (Gallus gallus [15]): 8
- No. of animals protected/animals tested (Gallus gallus [16]): 1
- No. of animals protected/animals tested (Gallus gallus [17]): 8
- No. of animals protected/animals tested (Gallus gallus [18]): 4
- No. of animals protected/animals tested (Gallus gallus [19]): 7
- No. of animals protected/animals tested (Gallus gallus [20]): 4
- No. of animals protected/animals tested (Gallus gallus [21]): 8
- No. of animals protected/animals tested (Gallus gallus [22]): 8
- No. of animals protected/animals tested (Gallus gallus [23]): 4
- No. of animals protected/animals tested (Gallus gallus [24]): 0

Structure (SMILES): CCC1(C)CC(=O)NC1=O (stereo not given) [ETHOSUXIMIDE]
- TPE [2]: 0.5
- TPE [5]: 0.5

Structure (SMILES): CCCC(CCC)C(=O)O [VALPROIC ACID]
- TPE [2]: 0.25
- PI [4]: 2.87
- TPE [5]: 0.25
- PI [25]: 1.57

Structure (SMILES): CCOC(=O)ON1C(=O)CCC1=O
- No. of animals protected/animals tested (Gallus gallus [26]): 1
- No. of animals protected/animals tested (Gallus gallus [27]): 4
- No. of animals protected/animals tested (Gallus gallus [28]): 1

Structure (SMILES): NC(=O)N1c2ccccc2C=Cc2ccccc21 [CARBAMAZEPINE]
- TPE [2]: 0.25
- TPE [5]: 0.25
- ED50 (Gallus gallus [11]): inactive

Structure (SMILES): O=C1c2cccc3cccc(c23)C(=O)N1[O-].[Na+]
- TPE [2]: 4
- PI [4]: 0.84
- TPE [5]: 0.25

Structure (SMILES): CCC1(c2ccccc2)C(=O)NC(=O)NC1=O [PHENOBARBITAL]
- TPE [2]: 0.5
- TPE [5]: 1

Structure (SMILES): O=C1CC2(CCCC2)C(=O)N1OCc1ccccc1
- TPE [2]: 4
- TPE [5]: 0.25
- TD50 [29]: > 500 mg/kg
- PI [25]: 4.5

Structure (SMILES): O=C1c2ccccc2C(=O)N1O
- TPE [2]: 0.25
- TPE [5]: 0.25
- ED50 (Gallus gallus [30]): 95.4 mg/kg
- No. of animals protected/animals tested (Gallus gallus [8]): 4
- PI [25]: 0.99
- No. of animals protected/animals tested (Gallus gallus [31]): 8
- No. of animals protected/animals tested (Gallus gallus [32]): 0
- No. of animals protected/animals tested (Gallus gallus [33]): 2
